Experimental data reported in ChEMBL document CHEMBL3421570, “Combinatorial Libraries As a Tool for the Discovery of Novel, Broad-Spectrum Antibacterial Agents Targeting the ESKAPE Pathogens” (J Med Chem, 2015).
In brackets after ≈: the same amount, converted by molar mass. Activity calls are given as the source filed them. The rule behind the calls is not given here.

Legend:
Enterobacter cloacae [1] = assay: Antimicrobial activity against Enterobacter cloacae assessed as inhibition of microbial growth after 24 hrs; type: functional
In short: (§1)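 Broth microdilution against multidrug-resistant clinical ESKAPE isolates. Overnight cultures (TSB for Gram-positives, LB for Gram-negatives) diluted 1:1000 in fresh medium, compound in DMF (≤2.0% DMF) added at decreasing concentrations, 37°C.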

Enterobacter cloacae [2] = assay: Ratio of MIC for Enterobacter cloacae measured after 8 cycle passage to MIC for wild type Enterobacter cloacae; type: functional
Staphylococcus aureus [3] = assay: Induction of spontaneous mutation in Staphylococcus aureus at 2 to 10 MIC; type: functional, organism-based
[4] = Cytotoxicity against human A549 cells assessed as cell viability recovery up to 125 uM after 48 hrs by MTT assay; type: cell-based; details: read-out: Activity
In short: (§2)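 A549 cells grown in F-12K with L-glutamine, 10% FBS, 1% penicillin-streptomycin, seeded at 1.0 × 10^5 ml−1, allowed to adhere 24 h (37°C, 5% CO2), then exposed to compound in 45% w/v (2-hydroxypropyl)-β-cyclodextrin vehicle for 48 h. MTT 4 h, formazan solubilized in DMSO, absorbance 540 nm. Percent recovery versus vehicle-only; IC50 derived; at least three independent experiments.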

Pseudomonas aeruginosa [5] = assay: Induction of spontaneous mutation in Pseudomonas aeruginosa at 2 to 10 MIC; type: functional, organism-based; details: 2 to 10 x MIC
[6] = Selectivity index, ratio of IC50 for human A549 cells to MIC for Enterobacter cloacae
Enterococcus faecium [7] = assay: Antibiofilm activity against Enterococcus faecium incubated for 24 hrs followed by biofilm resuspension in PBS and measured after 24 hrs; type: functional
In short: (§3)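 Biofilms grown 24 h in 96-well plates from overnight cultures standardized to OD600 0.5 in fresh medium (human serum only for S. aureus; TSB for Gram-positives, LB for Gram-negatives). Medium then replaced with fresh medium containing a concentration range above and below MIC, 37°C overnight. After 24 h biofilm resuspended in PBS, serially diluted, plated in duplicate, CFU counted after 24 h at 37°C. Activity relative to untreated; three technical replicates; MBEC50 reported.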

Klebsiella pneumoniae [8] = assay: Antimicrobial activity against Klebsiella pneumoniae assessed as inhibition of microbial growth after 24 hrs; type: functional; in short: as §1
Klebsiella pneumoniae [9] = assay: Antimicrobial activity against Klebsiella pneumoniae assessed as inhibition of microbial growth at 45 uM after 24 hrs; type: functional, organism-based
In short: (§4)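 Broth microdilution single-concentration read: overnight cultures diluted 1:1000, compound in DMF (≤2.0%) added, 37°C for 24 h, growth inhibition scored visually by lack of turbidity; triplicate. Gram-positives grown in TSB, Gram-negatives in LB.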

Enterococcus faecium [10] = assay: Induction of spontaneous mutation in Enterococcus faecium at 2 to 10 MIC; type: functional, organism-based
Staphylococcus aureus [11] = assay: Bactericidal activity against Staphylococcus aureus after 24 hrs; type: functional
Enterobacter cloacae [12] = assay: Bactericidal activity against Enterobacter cloacae after 24 hrs; type: functional
Pseudomonas aeruginosa [13] = assay: Antimicrobial activity against Pseudomonas aeruginosa assessed as inhibition of microbial growth at 45 uM after 24 hrs; type: functional, organism-based; in short: as §4
Klebsiella pneumoniae [14] = assay: Bactericidal activity against Klebsiella pneumoniae after 24 hrs; type: functional
Staphylococcus aureus [15] = assay: Antimicrobial activity against Staphylococcus aureus USA300 strain FPR3757 infected in mouse model of lethal peritonitis assessed as mouse survival at 2 uM, im dosed 1 hr post infection and measured after 5 days post infection; type: functional, organism-based
In short: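 Mice, six per group, infected i.p. with 1 × 10^8 CFU ml−1 S. aureus USA300 FPR3757 in PBS with 5% mucin. Compound given i.m. at 2 μM 1 h later; vehicle 45% w/v (2-hydroxypropyl)-β-cyclodextrin in water i.v.; vancomycin i.v. as control. Monitored twice daily for 5 days, pre-moribund animals euthanized. Survival compared by log-rank test.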

Enterococcus faecium [16] = assay: Antimicrobial activity against Enterococcus faecium assessed as inhibition of microbial growth at 45 uM after 24 hrs; type: functional, organism-based; in short: as §4
Acinetobacter baumannii [17] = assay: Antimicrobial activity against Acinetobacter baumannii assessed as inhibition of microbial growth at 45 uM after 24 hrs; type: functional, organism-based; in short: as §4
Staphylococcus aureus [18] = assay: Bactericidal activity against methicillin-resistant Staphylococcus aureus at MIC measured after drug wash out after 120 mins by time kill assay; type: functional
In short: (§5)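 MRSA from stationary phase was regrown 3 h in TSB and seeded at OD600 0.5. […] After 120 min, cells were centrifuged and washed, serially diluted and plated for CFU. Percent recovery is relative to no-drug controls.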

Klebsiella pneumoniae [19] = assay: Induction of spontaneous mutation in Klebsiella pneumoniae at 2 to 10 MIC; type: functional, organism-based
Enterococcus faecium [20] = assay: Bactericidal activity against Enterococcus faecium after 24 hrs; type: functional
Enterococcus faecium [21] = assay: Antimicrobial activity against Enterococcus faecium assessed as inhibition of microbial growth after 24 hrs; type: functional; in short: as §1
Staphylococcus aureus [22] = assay: Antimicrobial activity against Staphylococcus aureus assessed as inhibition of microbial growth after 24 hrs; type: functional; in short: as §1
[23] = Selectivity index, ratio of IC50 for human A549 cells to MIC for Staphylococcus aureus
[24] = Selectivity index, ratio of IC50 for human A549 cells to MIC for Enterococcus faecium
Pseudomonas aeruginosa [25] = assay: Antimicrobial activity against Pseudomonas aeruginosa isolate 1414 assessed as inhibition of microbial growth in presence of 100 uM efflux pump inhibitor reserpine after 24 hrs; type: functional, organism-based
Klebsiella pneumoniae [26] = assay: Ratio of MIC for Klebsiella pneumoniae measured after 8 cycle passage to MIC for wild type Klebsiella pneumoniae; type: functional
Staphylococcus aureus [27] = assay: Effect on bacterial density of methicillin-resistant Staphylococcus aureus at MIC measured over 2 hrs period by time kill assay; type: functional, organism-based
[28] = Selectivity index, ratio of IC50 for human A549 cells to MIC for Acinetobacter baumannii
Staphylococcus aureus [29] = assay: Antibiofilm activity against Staphylococcus aureus incubated for 24 hrs followed by biofilm resuspension in PBS and measured after 24 hrs; type: functional; in short: as §3
Enterobacter cloacae [30] = assay: Induction of spontaneous mutation in Enterobacter cloacae at 2 to 10 MIC; type: functional, organism-based
Pseudomonas aeruginosa [31] = assay: Antibiofilm activity against Pseudomonas aeruginosa incubated for 24 hrs followed by biofilm resuspension in PBS and measured after 24 hrs; type: functional; in short: as §3
Acinetobacter baumannii [32] = assay: Induction of spontaneous mutation in Acinetobacter baumannii at 2 to 10 MIC; type: functional, organism-based
Enterobacter cloacae [33] = assay: Antimicrobial activity against Enterobacter cloacae assessed as inhibition of microbial growth at 45 uM after 24 hrs; type: functional, organism-based; in short: as §4
Acinetobacter baumannii [34] = assay: Ratio of MIC for Acinetobacter baumannii measured after 8 cycle passage to MIC for wild type Acinetobacter baumannii; type: functional
Enterobacter cloacae [35] = assay: Antibiofilm activity against Enterobacter cloacae incubated for 24 hrs followed by biofilm resuspension in PBS and measured after 24 hrs; type: functional; in short: as §3
Staphylococcus aureus [36] = assay: Ratio of MIC for Staphylococcus aureus measured after 8 cycle passage to MIC for wild type Staphylococcus aureus; type: functional
[37] = Cytotoxicity against human A549 cells assessed as cell viability recovery at 225 uM after 48 hrs by MTT assay; type: cell-based; details: read-out: Activity; in short: as §2
Acinetobacter baumannii [38] = assay: Bactericidal activity against Acinetobacter baumannii after 24 hrs; type: functional
[39] = Selectivity index, ratio of IC50 for human A549 cells to MIC for Pseudomonas aeruginosa
Staphylococcus aureus [40] = assay: Bactericidal activity against methicillin-resistant Staphylococcus aureus assessed as cell survival recovery at MIC measured after drug wash out after 120 mins by time kill assay; type: functional; in short: as §5
Pseudomonas aeruginosa [41] = assay: Antimicrobial activity against Pseudomonas aeruginosa assessed as inhibition of microbial growth after 24 hrs; type: functional; in short: as §1
Pseudomonas aeruginosa [42] = assay: Bactericidal activity against Pseudomonas aeruginosa after 24 hrs; type: functional
Klebsiella pneumoniae [43] = assay: Antibiofilm activity against Klebsiella pneumoniae incubated for 24 hrs followed by biofilm resuspension in PBS and measured after 24 hrs; type: functional; in short: as §3
Staphylococcus aureus [44] = assay: Antimicrobial activity against Staphylococcus aureus assessed as inhibition of microbial growth at 45 uM after 24 hrs; type: functional, organism-based; in short: as §4
Acinetobacter baumannii [45] = assay: Antibiofilm activity against Acinetobacter baumannii incubated for 24 hrs followed by biofilm resuspension in PBS and measured after 24 hrs; type: functional; in short: as §3
[46] = Selectivity index, ratio of IC50 for human A549 cells to MIC for Klebsiella pneumoniae
Acinetobacter baumannii [47] = assay: Antimicrobial activity against Acinetobacter baumannii assessed as inhibition of microbial growth after 24 hrs; type: functional; in short: as §1
A549 = assay: Cytotoxicity against human A549 cells after 48 hrs by MTT assay; type: cell-based; details: A549, 48 h; in short: as §2
[48] = Induction of hemolysis in human RBC at 10 uM incubated for 15 mins; type: cell-based, Erythrocyte; details: red blood cells, read-out: Activity
In short: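 Human RBCs from whole blood, resuspended 20% v/v in HA buffer (NaCl, CaCl2), compound 10 μM, 15 min at 37°C. Centrifuged 5,500 g for 1 min, supernatant OD543 read. Percent hemolysis against DMF vehicle (0%) and 1.0% Triton X-100 (100%); triplicate.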

## CCCCCCCN1C(=N)N(CCCC[C@H]2CNC(=N)N2CCC23C[C@H]4C[C@@H](C2)C[C@@H](C3)C4)C[C@@H]1CCCC
Enterobacter cloacae [1]
  MIC: 1.7 µM
Enterobacter cloacae [2]
  Ratio: <=8
Staphylococcus aureus [3]
  Activity: inactive
[4]
  viability at 48 h: 53%
Pseudomonas aeruginosa [5]
  Activity: inactive
[6]
  Selectivity Index: 88
Enterococcus faecium [7]
  MBEC50: 13 µM
Klebsiella pneumoniae [8]
  MIC: 1.7 µM
Klebsiella pneumoniae [9]
  growth inhibition (GI): Active
Enterococcus faecium [10]
  Activity: inactive
Staphylococcus aureus [11]
  MBC90: 2.9 µM (≈ 1.57 µg/mL)
Enterobacter cloacae [12]
  MBC90: 2.7 µM (≈ 1.46 µg/mL)
Pseudomonas aeruginosa [13]
  growth inhibition (GI): Active
Klebsiella pneumoniae [14]
  MBC90: 2.6 µM (≈ 1.41 µg/mL)
Staphylococcus aureus [15]
  Activity: Active
Enterococcus faecium [16]
  growth inhibition (GI): Active
Acinetobacter baumannii [17]
  growth inhibition (GI): Active
Staphylococcus aureus [18]
  fold change (FC): 2.5
Klebsiella pneumoniae [19]
  Activity: inactive
Enterococcus faecium [20]
  MBC90: 3.6 µM (≈ 1.95 µg/mL)
Enterococcus faecium [21]
  MIC: 1.7 µM
Staphylococcus aureus [22]
  MIC: 1.7 µM
[23]
  Selectivity Index: 88
[24]
  Selectivity Index: 88
Pseudomonas aeruginosa [25]
  growth inhibition (GI): Active
Klebsiella pneumoniae [26]
  Ratio: <=8
Staphylococcus aureus [27]
  Activity: inactive
[28]
  Selectivity Index: 88
Staphylococcus aureus [29]
  MBEC50: 6.4 µM
Enterobacter cloacae [30]
  Activity: inactive
Pseudomonas aeruginosa [31]
  MBEC50: 5 µM
Acinetobacter baumannii [32]
  Activity: inactive
Enterobacter cloacae [33]
  growth inhibition (GI): Active
Acinetobacter baumannii [34]
  Ratio: <=8
Enterobacter cloacae [35]
  MBEC50: 15 µM
Staphylococcus aureus [36]
  Ratio: 16
[37]
  viability at 48 h, 225 µM: 35%
Acinetobacter baumannii [38]
  MBC90: 4.7 µM (≈ 2.54 µg/mL)
[39]
  Selectivity Index: 88
Staphylococcus aureus [40]
  Survival: 0.2%
Pseudomonas aeruginosa [41]
  MIC: 1.7 µM
Pseudomonas aeruginosa [42]
  MBC90: 2.8 µM (≈ 1.51 µg/mL)
Klebsiella pneumoniae [43]
  MBEC50: 8.6 µM
Staphylococcus aureus [44]
  growth inhibition (GI): Active
Acinetobacter baumannii [45]
  MBEC50: 24 µM
[46]
  Selectivity Index: 88
Acinetobacter baumannii [47]
  MIC: 1.7 µM
A549
  IC50: 146 µM
[48]
  hemolysis at 0.25 h, 10 µM: 0.34%
